pEC50: −log10 of the molar value.
Experiments:
[1] = system: Leishmania donovani; test: Antileishmanial activity against Leishmania donovani amastigotes in CD1 mouse macrophage; assay type: functional, organism-based; details: for pEC50: read-out: ED50 (the source's name)
In short: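 Peritoneal macrophages from starch-induced CD1 mice, kept 24 h in RPMI1640 + 10% HIFCS at 37 °C, 5% CO2. Infected with L. donovani MHOM/ET/67/L82 amastigotes from hamster spleen at 5 parasites:1 macrophage. After 24 h, drug exposure for 5 days, overlay replaced day 3. Top concentration 30 µg/mL, quadruplicate. Slides methanol-fixed, Giemsa-stained, counted microscopically. ED50 by curve fitting.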

[2] = system: KB; test: Cytotoxicity against KB cell line; assay type: functional; details: Homo sapiens, read-out: TD50 (the source's name)
[3] = system: Plasmodium falciparum; test: Antimalarial activity against Plasmodium falciparum 3D7; assay type: functional, organism-based
In short: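 Synchronized ring-stage 3D7 culture at 1% parasitemia in RPMI 1640, 5% hematocrit, 37 °C, 5% CO2. Top final drug concentration 30 µg/mL. After 24 h, (3H)-hypoxanthine added (0.2 µCi/well), then 48 h further incubation. Plates freeze/thawed and harvested, and hypoxanthine uptake counted. ED50 by curve fitting.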

[4] = system: Trypanosoma brucei rhodesiense; test: Antitrypanosomal activity against Trypanosoma brucei rhodesiense trypomastigotes; assay type: functional; details: read-out: ED50 (the source's name)
In short: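 Bloodstream-form STIB900 trypomastigotes grown in HMI-18 + 15% HIFCS at 37 °C, 5% CO2. Seeded at 2 × 10^5/mL onto drug dilutions (top 30 µg/mL) for 72 h. Alamar Blue read 5-6 h later by fluorescence (ex/em 530/585 nm). ED50 by curve fitting.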

[5] = system: Trypanosoma cruzi; test: Antitrypanosomal activity against Trypanosoma cruzi trypomastigotes in CD1 mouse macrophage; assay type: functional; details: read-out: ED50 (the source's name)
In short: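 Starch-induced CD1 peritoneal macrophages plated at 4 × 10^5/mL, infected after 24 h with T. cruzi Tulahuan LAC-Z trypomastigotes. 24 h later, drug exposure for 3 days. ED50 by curve fitting.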

[6] = read-out: ED50 (the source's name)

Molecule: C[C@H](CNCCCCCCC(=O)O)[C@H]1CC[C@H]2C3CC=C4C[C@@H](O)CC[C@]4(C)[C@H]3CC[C@]12C (stereo partly drawn)
- pEC50 [1]: < 4.19
- CC50 [2]: 72 µM
- pEC50 [3, 6]: < 4.19
- pEC50 [4]: 4.32
- pEC50 [5]: 4.35

Molecule: CC(=O)O[C@H]1CC[C@@]2(C)C(=CCC3[C@@H]4CC[C@H]([C@H](C)CNCC[C@H](NC(=O)OC(C)(C)C)C(=O)O)[C@@]4(C)CC[C@@H]32)C1 (stereo partly drawn)
- pEC50 [1]: < 4.28
- pEC50 [4]: < 4.28
- pEC50 [5]: 4.88

Molecule: COC(=O)CNC[C@@H](C)[C@H]1CC[C@H]2C3CC=C4C[C@@H](OC(C)=O)CC[C@]4(C)[C@H]3CC[C@]12C (stereo partly drawn)
- CC50 [2]: 94.5 µM
- pEC50 [3, 6]: < 4.17
- pEC50 [4]: 5.11
- pEC50 [5]: 5.25

Molecule: COC(=O)CCCCNC[C@@H](C)[C@H]1CC[C@H]2C3CC=C4C[C@@H](OC(C)=O)CC[C@]4(C)[C@H]3CC[C@]12C (stereo partly drawn)
- pEC50 [1]: < 4.21
- CC50 [2]: 26.1 µM
- pEC50 [3, 6]: 5.06
- pEC50 [4]: 7.49
- pEC50 [5]: 4.93

Molecule: C[C@H](C(=O)NCCC(=O)O)[C@H]1CC[C@H]2C3CC=C4C[C@@H](O)CC[C@]4(C)[C@H]3CC[C@]12C (stereo partly drawn)
- CC50 [2]: 615 µM
- pEC50 [3, 6]: < 4.14
- pEC50 [4]: < 4.14
- pEC50 [5]: < 4.14

Molecule: C[C@H](CNCCC[C@H](NC(=O)OCc1ccccc1)C(=O)O)[C@H]1CC[C@H]2C3CC=C4C[C@@H](O)CC[C@]4(C)[C@H]3CC[C@]12C (stereo partly drawn)
- CC50 [2]: 417 µM
- pEC50 [3, 6]: 4.29
- pEC50 [4]: < 4.28
- pEC50 [5]: < 4.28

Molecule: C[C@H](C(=O)NCCCCCCCC(=O)O)[C@H]1CC[C@H]2C3CC=C4C[C@@H](O)CC[C@]4(C)[C@H]3CC[C@]12C (stereo partly drawn)
- pEC50 [1]: 4.59
- CC50 [2]: 377 µM
- pEC50 [3, 6]: < 4.21
- pEC50 [4]: 6.37
- pEC50 [5]: 5.19

Molecule: C[C@H](CNC[C@H](NC(=O)OC(C)(C)C)C(=O)O)[C@H]1CC[C@H]2C3CC=C4C[C@@H](O)CC[C@]4(C)[C@H]3CC[C@]12C (stereo partly drawn)
- CC50 [2]: 86.1 µM
- pEC50 [3, 6]: 5.24
- pEC50 [4]: < 4.24
- pEC50 [5]: < 4.24

Molecule: C[C@H](C(=O)NCC(=O)O)[C@H]1CC[C@H]2C3CC=C4C[C@@H](O)CC[C@]4(C)[C@H]3CC[C@]12C (stereo partly drawn)
- CC50 [2]: > 743 µM
- pEC50 [3, 6]: < 4.13
- pEC50 [4]: < 4.13
- pEC50 [5]: < 4.13

Molecule: COC(=O)CCCCCCNC[C@@H](C)[C@H]1CC[C@H]2C3CC=C4C[C@@H](OC(C)=O)CC[C@]4(C)[C@H]3CC[C@]12C (stereo partly drawn)
- pEC50 [1]: 5.02
- CC50 [2]: 11.2 µM
- pEC50 [3, 6]: 5.46
- pEC50 [4]: 7.60
- pEC50 [5]: 4.27

Molecule: C[C@H](C(=O)NCCCC(=O)O)[C@H]1CC[C@H]2C3CC=C4C[C@@H](O)CC[C@]4(C)[C@H]3CC[C@]12C (stereo partly drawn)
- pEC50 [1]: 4.53
- CC50 [2]: 616 µM
- pEC50 ([3]; read-out: EC50): 4.34
- pEC50 [4]: 4.30
- pEC50 [5]: 4.40

Molecule: CC(=O)O[C@H]1CC[C@@]2(C)C(=CCC3[C@@H]4CC[C@H]([C@H](C)CNCCCC(=O)O)[C@@]4(C)CC[C@@H]32)C1 (stereo partly drawn)
- pEC50 [1]: < 4.19
- CC50 [2]: 505 µM
- pEC50 [3, 6]: < 4.19
- pEC50 [4]: 4.26
- pEC50 [5]: 4.90

Molecule: C[C@H](CNCCCCCCCC(=O)O)[C@H]1CC[C@H]2C3CC=C4C[C@@H](O)CC[C@]4(C)[C@H]3CC[C@]12C (stereo partly drawn)
- pEC50 [1]: 4.58
- CC50 [2]: > 633 µM
- pEC50 [3, 6]: < 4.20
- pEC50 [4]: 4.97
- pEC50 [5]: 4.42

Molecule: C[C@H](C(=O)NC[C@H](NC(=O)OC(C)(C)C)C(=O)O)[C@H]1CC[C@H]2C3CC=C4C[C@@H](O)CC[C@]4(C)[C@H]3CC[C@]12C (stereo partly drawn)
- pEC50 [1]: < 4.25
- CC50 [2]: 109 µM
- pEC50 [4]: 4.46
- pEC50 [5]: < 4.25

Molecule: pentostam
- ED50 [1]: > 10 µM

Molecule: COC(=O)CCNC[C@@H](C)[C@H]1CC[C@H]2C3CC=C4C[C@@H](OC(C)=O)CC[C@]4(C)[C@H]3CC[C@]12C (stereo partly drawn)
- pEC50 [1]: 4.64
- CC50 [2]: 17.4 µM
- pEC50 [3, 6]: < 4.19
- pEC50 [4]: 6.52
- pEC50 [5]: 4.54

Molecule: C[C@H](CNCC(=O)O)[C@H]1CC[C@H]2C3CC=C4C[C@@H](O)CC[C@]4(C)[C@H]3CC[C@]12C (stereo partly drawn)
- pEC50 [1]: < 4.11
- CC50 [2]: > 770 µM
- pEC50 [3, 6]: < 4.11
- pEC50 [4]: < 4.11
- pEC50 [5]: < 4.11

Molecule: C[C@H](CNCCCCCC(=O)O)[C@H]1CC[C@H]2C3CC=C4C[C@@H](O)CC[C@]4(C)[C@H]3CC[C@]12C (stereo partly drawn)
- pEC50 [1]: 4.26
- CC50 [2]: > 673 µM
- pEC50 [3, 6]: < 4.17
- pEC50 [4]: < 4.17
- pEC50 [5]: 4.25

From ChEMBL document CHEMBL1137377, “Evaluation of azasterols as anti-parasitics” (J Med Chem, 2006)
